Reference: PubChem BioAssay AID463076 (The Scripps Research Institute Molecular Screening Center, 2010)
Calls of active or inactive are those of the source.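 The calls were made as follows: active = compounds blocking FLT3 kinase activity with IC50 at or below 1000 nM; inactive = IC50 above 1000 nM.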

These compounds were tested against Receptor-type tyrosine-protein kinase FLT3 (Homo sapiens) (UniProt P36888) (assay: FLT3 kinase inhibition, late-stage follow-up, selectivity assay for CK1d inhibitor project, biochemical, radioactive 33P-ATP, powder samples (AID 463076)). Details: purified FLT3, 33P-ATP Abltide filter-binding assay.
Receptor-type tyrosine-protein kinase FLT3 (Homo sapiens), sequence (P36888 whole entry, looked up): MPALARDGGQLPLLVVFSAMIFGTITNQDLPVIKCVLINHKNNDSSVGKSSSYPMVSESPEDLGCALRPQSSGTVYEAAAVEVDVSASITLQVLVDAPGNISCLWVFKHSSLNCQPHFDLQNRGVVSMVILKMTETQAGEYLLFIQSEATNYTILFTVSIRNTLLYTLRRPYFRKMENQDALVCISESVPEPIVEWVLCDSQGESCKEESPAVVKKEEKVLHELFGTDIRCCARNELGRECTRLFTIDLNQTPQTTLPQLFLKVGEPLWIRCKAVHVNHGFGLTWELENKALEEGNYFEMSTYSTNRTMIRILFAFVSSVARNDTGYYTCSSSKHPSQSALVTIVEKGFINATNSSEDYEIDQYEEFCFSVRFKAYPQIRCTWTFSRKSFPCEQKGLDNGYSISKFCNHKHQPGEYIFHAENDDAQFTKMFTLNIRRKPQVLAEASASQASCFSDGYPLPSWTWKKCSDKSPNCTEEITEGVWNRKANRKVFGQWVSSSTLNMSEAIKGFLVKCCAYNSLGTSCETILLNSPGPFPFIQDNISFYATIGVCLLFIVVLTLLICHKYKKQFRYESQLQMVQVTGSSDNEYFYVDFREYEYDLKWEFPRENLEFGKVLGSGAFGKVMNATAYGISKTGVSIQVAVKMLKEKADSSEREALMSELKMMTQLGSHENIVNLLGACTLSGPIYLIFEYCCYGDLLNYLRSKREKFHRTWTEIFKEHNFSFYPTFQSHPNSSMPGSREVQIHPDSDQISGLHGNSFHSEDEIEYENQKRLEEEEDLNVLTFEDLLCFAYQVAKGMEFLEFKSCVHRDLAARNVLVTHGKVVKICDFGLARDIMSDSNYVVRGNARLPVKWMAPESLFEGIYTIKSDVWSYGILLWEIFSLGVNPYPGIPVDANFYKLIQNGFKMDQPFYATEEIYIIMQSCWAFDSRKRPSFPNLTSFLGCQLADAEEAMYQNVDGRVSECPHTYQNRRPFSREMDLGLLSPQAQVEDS
Procedure, shortened: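 Material: kinase enzyme in a cell-free radiometric reaction; Compound: 10-point threefold dilution series from 50 µM nominal top; Detection: radiometric filter-binding readout; Buffer or medium: Hepes pH 7.5, MgCl2, DTT, 1% DMSO; Schedule: kinase reaction 120 min at room temperature; Evaluation: IC50 from signal ratio curve; Reagent: 33P-labelled ATP plus peptide substrate.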

Row | SMILES | IC50
1 | O=[N+]([O-])c1cccc2[nH]c(CNc3nc(N4CCOCC4)nc4c3ncn4-c3ccsc3)nc12 | 305 nM
2 | FC(F)(F)c1ccc2nc(CNc3nc(N4CCOCC4)nc4c3ncn4-c3ccsc3)[nH]c2c1 | 509 nM
3 | Clc1ccc2nc(CNc3nc(N4CCOCC4)nc4c3ncn4-c3ccsc3)[nH]c2c1 | 301 nM
4 | Cc1ccnc(NC(=O)CCCOc2cc(=O)n(C)c3ccccc23)c1 | inactive
5 | CC(C)n1cnc2c(NCc3nc4c([N+](=O)[O-])cccc4[nH]3)nc(N3CCOCC3)nc21 | inactive
6 | c1ccc2cc3[nH]c(CNc4nc(N5CCOCC5)nc5c4ncn5-c4ccsc4)nc3cc2c1 | 975 nM
7 | O=[N+]([O-])c1ccc2nc(CNc3nc(N4CCOCC4)nc4c3ncn4-c3ccsc3)[nH]c2c1 | 240 nM
8 | N#Cc1ccc2nc(CNc3nc(N4CCOCC4)nc4c3ncn4-c3ccsc3)[nH]c2c1 | 62 nM
9 | Fc1ccc2nc(CNc3nc(N4CCOCC4)nc4c3ncn4-c3ccsc3)[nH]c2c1 | 79 nM
10 | CCOC(=O)c1cccc2[nH]c(CNc3nc(N4CCOCC4)nc4c3ncn4-c3ccsc3)nc12 | 548 nM
11 | COc1ccc2nc(CNc3nc(N4CCOCC4)nc4c3ncn4-c3ccsc3)[nH]c2c1 | 14 nM
12 | FC(F)(F)c1cccc2[nH]c(CNc3nc(N4CCOCC4)nc4c3ncn4-c3ccsc3)nc12 | 262 nM
13 | c1ccc2[nH]c(CNc3nc(N4CCOCC4)nc4c3ncn4-c3ccsc3)nc2c1 | 100 nM
